From ChEMBL document CHEMBL1137646, “Intracellular metabolism and persistence of the anti-human immunodeficiency virus activity of 2',3'-didehydro-3'-deoxy-4'-ethynylthymidine, a novel thymidine analog” (Antimicrob Agents Chemother, 2007)
Calls of active or inactive are those of the source. No cut-off for these calls is given here.

Tests used:
[1] = system: CCRF-CEM; assay: Drug metabolism in human CEM cells assessed as radioactive 2', 3'-didehydro-3'-deoxy-4'-ethynylthymidine diphosphate accumulation after 12 hrs assessed per 10^6 cells; format: ADME, cell-based
How it was run: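 For the dose series, CEM cells took up [3H]4'-Ed4T at 0.2/0.25, 0.5, 1 and 2 µM (150 mCi/mmol) for 12 h. TCA extracts were neutralized and the mono-, di- and triphosphates resolved by SAX-HPLC with radioactivity detection. Values are pmol/10^6 cells, mean ± SD, three independent experiments.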

[2] = system: CCRF-CEM; assay: Stability in human CEM cells assessed as intracellular radioactive phosphorylated metabolite accumulation at 2 uM incubated for 24 hrs measured after 8 hrs of compound removal assessed per 10^6 cells; format: ADME, cell-based
How it was run: (§1)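 CEM cells were loaded with 2 µM [3H]analog (75 mCi/mmol) for 24 h, washed, and resuspended in drug-free medium. Intracellular metabolites were then measured by SAX-HPLC with radiometric detection at 0, 2, 4, 8, 12 and 24 h after removal. Values are pmol/10^6 cells, mean ± SD of three experiments.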

[3] = system: CCRF-CEM; assay: Drug metabolism in human CEM cells assessed as radioactive zidovudine diphosphate accumulation at 2 uM assessed per 10^6 cells; format: ADME, cell-based; conditions: TDE = time-dependent effect
How it was run: (§2)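 CEM cells (2 x 10^7/ml) in RPMI 1640 with 10% dialyzed FBS were incubated at 37°C with 2 µM [3H]analog (75 mCi/mmol) and harvested at 2, 4, 8, 12, 16 and 24 h. Cells were washed in ice-cold PBS with 20 µM dipyridamole and extracted with 15% TCA. Neutralized extracts were separated on a Partisil SAX column with an H2O to 300 mM potassium phosphate gradient and radiometric detection, reported as pmol/10^6 cells, mean ± SD of three experiments.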

[4] = system: CCRF-CEM; assay: Drug metabolism in human CEM cells assessed as radioactive 2', 3'-didehydro-3'-deoxy-4'-ethynylthymidine triphosphate accumulation after 12 hrs assessed per 10^6 cells; format: ADME, cell-based; how it was run: as §2
[5] = system: Human immunodeficiency virus 1; assay: Antiviral activity against 0.1 MOI HIV1 3B infected in human TZM-b1 cells assessed as inhibition of viral replication after 24 hrs by luciferase assay; format: functional, organism-based
How it was run: (§3)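 TZM-bl cells in phenol red-free RPMI 1640 were infected with HIV-1 IIIB (MOI 0.1) at the time of adding drug at various concentrations, and drug and virus stayed together for 24 h. Lysate luciferase was measured with uninfected background subtracted, in quintuple wells. Inhibition was the mean signal relative to drug-free infected cells.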

[6] = system: RKO; assay: Drug metabolism in doxycyclin-induced Tet-On gene expressing human RKO cells producing 3-phosphoglycerate kinase assessed as increase in radioactive 2', 3'-didehydro-3'-deoxy-4'-ethynylthymidine triphosphate accumulation at 2 uM after 16 hrs assessed per 10^6 cells by HPLC analysis relative to control; format: ADME, cell-based
How it was run: (§4)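 Tet-On PGK RKO cells (5 x 10^5 per dish) were induced with doxycycline at 0, 50 or 100 ng/ml for 48 or 72 h, then given 2 µM [5'-3H]4'-Ed4T (478 mCi/mmol) for 16 h. Cells were washed in cold PBS with 20 µM dipyridamole and extracted with 15% TCA. Neutralized extracts went through SAX-HPLC with radiometric detection, expressed as pmol/10^6 cells, mean of three experiments.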

[7] = system: CCRF-CEM; assay: Drug metabolism in human CEM cells assessed as radioactive 2', 3'-didehydro-3'-deoxy-4'-ethynylthymidine triphosphate accumulation at 2 uM assessed per 10^6 cells; format: ADME, cell-based; conditions: TDE = time-dependent effect; how it was run: as §2
[8] = system: Human immunodeficiency virus 1; assay: Antiviral activity against 0.1 MOI HIV1 3B in 24 hrs pretreated human TZM-b1 cells infected 0 hr post drug removal assessed as inhibition of viral replication at 3 uM measured 24 hrs postinfection by luciferase assay; format: functional; conditions: Human immunodeficiency virus 1, 3B
How it was run: (§5)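 TZM-bl cells were plated in phenol red-free RPMI 1640, allowed to adhere 15–18 h at 37°C, then exposed to a range of drug concentrations for 24 h. Medium was changed to remove extracellular drug, and cells were infected with HIV-1 IIIB (MOI 0.1) at 0, 24 or 48 h after removal. Luciferase was read 24 h post-infection with uninfected-cell background subtracted, in quintuple wells, and expressed relative to no-drug wells.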

[9] = system: CCRF-CEM; assay: Drug metabolism in human CEM cells assessed as radioactive stavudine diphosphate accumulation at 2 uM assessed per 10^6 cells; format: ADME, cell-based; conditions: TDE = time-dependent effect; how it was run: as §2
[10] = system: CCRF-CEM; assay: Drug metabolism in human CEM cells assessed as radioactive stavudine monophosphate accumulation at 2 uM assessed per 10^6 cells; format: ADME, cell-based; conditions: TDE = time-dependent effect; how it was run: as §2
[11] = system: Human immunodeficiency virus 1; assay: Antiviral activity against 0.1 MOI HIV1 3B in 24 hrs pretreated human TZM-b1 cells infected 0 hr post drug removal assessed as inhibition of viral replication at 1 uM measured 24 hrs postinfection by luciferase assay; format: functional; conditions: Human immunodeficiency virus 1, 3B; how it was run: as §5
[12] = system: CCRF-CEM; assay: Drug metabolism in human CEM cells assessed as radioactive zidovudine triphosphate accumulation at 2 uM assessed per 10^6 cells; format: ADME, cell-based; conditions: TDE = time-dependent effect; how it was run: as §2
[13] = system: RKO; assay: Drug metabolism in doxycyclin-induced Tet-On gene expressing human RKO cells producing thymidylate kinase assessed as radioactive 2', 3'-didehydro-3'-deoxy-4'-ethynylthymidine diphosphate accumulation after 16 hrs assessed per 10^6 cells by HPLC analysis; format: ADME, cell-based
How it was run: (§6)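 TMPK Tet-On RKO cells were seeded at 5 x 10^5 per dish with doxycycline at 0, 50 or 3,000 ng/ml for 48 or 72 h, then pulsed for 16 h with 2 µM [5'-3H]4'-Ed4T (478 mCi/mmol). After a cold PBS wash containing 20 µM dipyridamole, cells were extracted with 15% TCA and neutralized with trioctylamine/trichlorotrifluoroethane. Metabolites were quantified by radio-HPLC as pmol/10^6 cells, n=3.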

[14] = system: Human immunodeficiency virus 1; assay: Antiviral activity against 0.1 MOI HIV1 3B in 24 hrs pretreated human TZM-b1 cells infected 0 hr post drug removal assessed as inhibition of viral replication at 2 uM measured 24 hrs postinfection by luciferase assay; format: functional; conditions: Human immunodeficiency virus 1, 3B; how it was run: as §5
[15] = system: Human immunodeficiency virus 1; assay: Antiviral activity against 0.1 MOI HIV1 3B in 24 hrs pretreated human TZM-b1 cells infected 0 hr post drug removal assessed as inhibition of viral replication at 5 uM measured 24 hrs postinfection by luciferase assay; format: functional; conditions: Human immunodeficiency virus 1, 3B; how it was run: as §5
[16] = system: Human immunodeficiency virus 1; assay: Antiviral activity against 0.1 MOI HIV1 3B in 24 hrs pretreated human TZM-b1 cells infected 24 hrs post drug removal assessed as inhibition of viral replication at 1 uM measured 24 hrs postinfection by luciferase assay; format: functional; conditions: Human immunodeficiency virus 1, 3B; how it was run: as §5
[17] = system: CCRF-CEM; assay: Drug metabolism in human CEM cells assessed as radioactive 2', 3'-didehydro-3'-deoxy-4'-ethynylthymidine diphosphate accumulation at 2 uM assessed per 10^6 cells; format: ADME, cell-based; conditions: TDE = time-dependent effect; how it was run: as §2
[18] = system: Human immunodeficiency virus 1; assay: Antiviral activity against 0.1 MOI HIV1 3B infected in human TZM-b1 cells assessed as inhibition of viral replication at 2 uM after 24 hrs by luciferase assay; format: functional; conditions: Human immunodeficiency virus 1, 3B, TZM-b1, 24 h; how it was run: as §3
[19] = system: CCRF-CEM; assay: Drug metabolism in human CEM cells assessed as radioactive stavudine triphosphate accumulation at 2 uM assessed per 10^6 cells; format: ADME, cell-based; conditions: TDE = time-dependent effect; how it was run: as §2
[20] = system: CCRF-CEM; assay: Drug metabolism in human CEM cells assessed as radioactive zidovudine monophosphate accumulation at 2 uM assessed per 10^6 cells; format: ADME, cell-based; conditions: TDE = time-dependent effect; how it was run: as §2
[21] = system: CCRF-CEM; assay: Drug metabolism in human CEM cells assessed as radioactive 2', 3'-didehydro-3'-deoxy-4'-ethynylthymidine monophosphate accumulation after 12 hrs assessed per 10^6 cells; format: ADME, cell-based; how it was run: as §2
[22] = system: Human immunodeficiency virus 1; assay: Antiviral activity against 0.1 MOI HIV1 3B in 24 hrs pretreated human TZM-b1 cells infected 0 hr post drug removal assessed as inhibition of viral replication at 4 uM measured 24 hrs postinfection by luciferase assay; format: functional; conditions: Human immunodeficiency virus 1, 3B; how it was run: as §5
[23] = system: RKO; assay: Drug metabolism in doxycyclin-induced Tet-On gene expressing human RKO cells producing thymidylate kinase assessed as increase in radioactive 2', 3'-didehydro-3'-deoxy-4'-ethynylthymidine diphosphate accumulation at 2 uM after 16 hrs assessed per 10^6 cells by HPLC analysis relative to control; format: ADME, cell-based; how it was run: as §6
[24] = system: Human immunodeficiency virus 1; assay: Antiviral activity against 0.1 MOI HIV1 3B infected in human TZM-b1 cells assessed as inhibition of viral replication at 6 uM after 24 hrs by luciferase assay; format: functional; conditions: Human immunodeficiency virus 1, 3B, TZM-b1, 24 h; how it was run: as §3
[25] = system: Human immunodeficiency virus 1; assay: Antiviral activity against 0.1 MOI HIV1 3B in 24 hrs pretreated human TZM-b1 cells infected 24 hrs post drug removal assessed as inhibition of viral replication at 1 to 6 uM measured 24 hrs postinfection by luciferase assay
[26] = system: CCRF-CEM; assay: Drug metabolism in human CEM cells assessed as radioactive 2', 3'-didehydro-3'-deoxy-4'-ethynylthymidine monophosphate accumulation at 2 uM assessed per 10^6 cells; format: ADME, cell-based; conditions: TDE = time-dependent effect; how it was run: as §2
[27] = system: Human immunodeficiency virus 1; assay: Antiviral activity against 0.1 MOI HIV1 3B in 24 hrs pretreated human TZM-b1 cells infected 0 hr post drug removal assessed as inhibition of viral replication at 6 uM measured 24 hrs postinfection by luciferase assay; format: functional; conditions: Human immunodeficiency virus 1, 3B; how it was run: as §5
[28] = system: RKO; assay: Drug metabolism in doxycyclin-induced Tet-On gene expressing human RKO cells producing thymidylate kinase assessed as increase in radioactive 2', 3'-didehydro-3'-deoxy-4'-ethynylthymidine triphosphate accumulation at 2 uM after 16 hrs assessed per 10^6 cells by HPLC analysis relative to control; format: ADME, cell-based; how it was run: as §6
[29] = system: RKO; assay: Drug metabolism in doxycyclin-induced Tet-On gene expressing human RKO cells producing 3-phosphoglycerate kinase assessed as radioactive 2', 3'-didehydro-3'-deoxy-4'-ethynylthymidine triphosphate accumulation after 16 hrs assessed per 10^6 cells by HPLC analysis; format: ADME, cell-based; how it was run: as §4
[30] = system: CCRF-CEM; assay: Stability in human CEM cells assessed as intracellular radioactive triphosphate metabolite accumulation at 2 uM incubated for 24 hrs measured after 24 hrs of compound removal assessed per 10^6 cells; format: ADME, cell-based; how it was run: as §1

- Activity [1]: Dose-dependent effect
- Stability [2]: 1.07 pmol
- Activity [3]: tde
- Activity [4]: Dose-dependent effect
- fold change (FC) [6]: 2.3
- Activity [7]: tde
- Activity [9]: tde
- Activity [10]: tde
- Activity [12]: tde
- Activity [13]: Dose-dependent effect
- Activity [17]: tde
- Activity [19]: tde
- Activity [20]: tde
- Activity [21]: Dose-dependent effect
- fold change (FC) [23]: 3
- Activity [26]: tde
- fold change (FC) [28]: 3
- Activity [29]: Dose-dependent effect
- Stability [30]: 0.2 pmol
Compound: C#C[C@@]1(CO)C=C[C@H](n2cc(C)c(=O)[nH]c2=O)O1 [CENSAVUDINE]
- inhibition [5]: Dose-dependent effect
- inhibition at 3 µM [8]: 50%
- inhibition at 1 µM [11]: 50%
- inhibition at 2 µM [14]: 50%
- inhibition at 5 µM [15]: 50%
- inhibition at 1 µM [16]: > 50%
- inhibition at 2 µM [18]: 50%
- inhibition at 4 µM [22]: 50%
- inhibition at 6 µM [24]: 50%
- inhibition [25]: Active
- inhibition at 6 µM [27]: 50%
